In ChEMBL document CHEMBL3994572, “Antiviral Triterpenes from the Twigs and Leaves of Lyonia ovalifolia” (J Nat Prod, 2016):

What was measured:
Human alphaherpesvirus 1 = test: Antiviral activity against Herpes simplex virus-1 F VR 733 infected in African green monkey Vero cells assessed as inhibition of virus-induced cytopathic effect; type: functional; conditions: Human alphaherpesvirus 1, Strain F ATCC VR 733, Vero
How it was run: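 Vero cells (2.5 × 10^4/well) were seeded for 24 h, then the medium was removed. Cells were infected with HSV-1 at 100 TCID50 for 2 h, then given graded compound concentrations. Incubation continued until control CPE reached 4+. Runs were in triplicate, repeated at least three times. IC50 is the minimal concentration inhibiting 50% of CPE, by Reed and Muench.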

Influenza A virus = test: Antiviral activity against Influenza A virus A/95-359 infected in MDCK cells assessed as inhibition of virus-induced cytopathic effect; type: functional, cell-based; conditions: A/95-359, MDCK
How it was run: (§1)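 MDCK cells (2.5 × 10^4/well) seeded 24 h, PBS-washed, infected with influenza A/95-359 at 100 TCID50 for 2 h, then exposed to graded compound concentrations until control CPE reached 4+. IC50 = minimal concentration inhibiting 50% of CPE (Reed and Muench); triplicate, at least three separate experiments. […] SI = TC50/IC50.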

Coxsackievirus B3 = test: Antiviral activity against Coxsackievirus B3 infected in African green monkey Vero cells assessed as inhibition of virus-induced cytopathic effect; type: functional; conditions: Enterovirus B
How it was run: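 Vero monolayers were infected with Cox B3 at 100 TCID50 and allowed 2 h adsorption at 37 °C. They were then washed with PBS and kept at 37 °C in MEM with 2% FBS, with or without graded concentrations of test compounds. Read-out was CPE.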

[1] = Cytotoxicity against MDCK cells assessed as growth inhibition after 48 hrs; type: cell-based, Canis lupus familiaris; conditions: dog, read-out: TC50
How it was run: (§2)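 Vero or MDCK cells (2.5 × 10^4/well) were seeded for 24 h, then exposed to graded compound concentrations. After 48 h at 37 °C and 5% CO2, cytotoxicity was scored by CPE. TC50 was calculated by Reed and Muench analysis.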

[2] = Selectivity index, ratio of TC50 for African green monkey Vero cells to IC50 for Herpes simplex virus-1 F VR 733 infected in African green monkey Vero cells; type: toxicity; conditions: read-out: Selectivity Index
How it was run: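 Vero cells (2.5 × 10^4/well) seeded 24 h, medium removed, infected with HSV-1 at 100 TCID50 for 2 h, then graded compound concentrations added until control CPE reached 4+. IC50 = minimal concentration inhibiting 50% CPE (Reed and Muench); triplicate, at least three separate experiments. […] SI = TC50/IC50.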

[3] = Cytotoxicity against African green monkey Vero cells assessed as growth inhibition after 48 hrs; type: cell-based; conditions: chlorocebus sabaeus, read-out: TC50; how it was run: as §2
[4] = Selectivity index, ratio of TC50 for MDCK cells to IC50 for Influenza A virus (A/95-359) infected in MDCK cells; type: toxicity, cell-based; conditions: dog, read-out: Selectivity Index; how it was run: as §1

| SMILES | IC50 (Human alphaherpesvirus 1) [µM] | IC50 (Influenza A virus) [µM] | IC50 (Coxsackievirus B3) [µM] | CC50 at 48 h [1] [µM] | selectivity ratio [2] | CC50 at 48 h [3] [µM] | selectivity ratio [4] |
| --- | --- | --- | --- | --- | --- | --- | --- |
| C[C@H](CC[C@H](O[C@@H]1OC[C@H](O)[C@H](O)[C@H]1O)C(C)(C)O)[C@H]1CC[C@@]2(C(=O)O)[C@@H]3CCC4=C(CC[C@@H](O[C@@H]5O[C@H](CO)[C@@H](O)[C@H](O)[C@H]5O)C4(C)C)C[C@H]3CC[C@]12C | ≥ 33.3 | > 33.3 | ≥ 33.3 |  |  |  |  |
| CC(=O)OC[C@H]1O[C@@H](O[C@@H]2CCC3=C(CC[C@@H]4[C@H](CC[C@]5(C)[C@@H]([C@H](C)CC[C@H](O)C(C)(C)O)CC[C@@]45C(=O)O)C3)C2(C)C)[C@H](O)[C@@H](O)[C@@H]1O | ≥ 33.3 | > 11.1 | ≥ 33.3 | 48.1 |  |  |  |
| C[C@H](CC[C@H](O[C@@H]1OC[C@H](O)[C@H](O)[C@H]1O)C(C)(C)O)[C@H]1CC[C@@]2(C(=O)O)C3=C(CC[C@]12C)[C@@]1(C)CC[C@@H](O[C@@H]2OC[C@H](O)[C@H](O)[C@H]2O)C(C)(C)[C@@H]1CC3 | ≥ 33.3 | > 33.3 | ≥ 33.3 |  |  |  |  |
| CC(=O)OC[C@H]1O[C@@H](O[C@@H]2CC[C@]3(C)C4=C(CC[C@H]3C2(C)C)[C@]2(C(=O)O)CC[C@H]([C@H](C)CC[C@H](O[C@@H]3OC[C@H](O)[C@H](O)[C@H]3O)C(C)(C)O)[C@@]2(C)CC4)[C@H](O)[C@@H](O)[C@@H]1O | 14.3 | 33.3 | ≥ 33.3 | 57.7 | > 7 | > 100 | 1.7 |
| C[C@H](CC[C@H](O[C@@H]1OC[C@H](O)[C@H](O)[C@H]1O)C(C)(C)O)[C@H]1CC[C@@]2(C(=O)O)[C@@H]3CC[C@H]4C(=CC[C@@H](O[C@@H]5OC[C@H](O)[C@H](O)[C@H]5O)C4(C)C)C[C@H]3CC[C@]12C | ≥ 33.3 | > 33.3 | ≥ 33.3 |  |  |  |  |
| C[C@H](CC[C@H](O[C@@H]1OC[C@H](O)[C@H](O)[C@H]1O)C(C)(C)O)[C@H]1CC[C@@]2(C(=O)O)C3=C(CC[C@]12C)[C@@]1(C)CC[C@@H](O[C@@H]2O[C@H](CO)[C@@H](O)[C@H](O)[C@H]2O)C(C)(C)[C@@H]1CC3 | ≥ 33.3 | > 33.3 | ≥ 33.3 |  |  |  |  |
| C[C@H](CC[C@H](O[C@@H]1O[C@H](CO)[C@@H](O)[C@H](O)[C@H]1O)C(C)(C)O)[C@H]1CC[C@@]2(C(=O)O)[C@@H]3CC[C@@H]4C(=CC[C@@H](O[C@@H]5O[C@H](CO)[C@@H](O)[C@H](O)[C@H]5O)C4(C)C)C[C@H]3CC[C@]12C | ≥ 33.3 | 33.3 | ≥ 33.3 | > 100 |  |  | > 3 |
| CC(=O)OC[C@H]1O[C@@H](O[C@@H]2CC=C3C[C@H]4CC[C@]5(C)[C@@H]([C@H](C)CC[C@H](O[C@@H]6OC[C@H](O)[C@H](O)[C@H]6O)C(C)(C)O)CC[C@@]5(C(=O)O)[C@@H]4CC[C@H]3C2(C)C)[C@H](O)[C@@H](O)[C@@H]1O | 19.3 | > 33.3 | ≥ 33.3 |  | > 5.2 | > 100 |  |
| C[C@H](CC[C@H](O[C@@H]1OC[C@H](O)[C@H](O)[C@H]1O)C(C)(C)O)[C@H]1CC[C@@]2(C(=O)O)[C@@H]3CCC4=C(CC[C@@H](O[C@H]5OC[C@@H](O)[C@@H](O)[C@@H]5O)C4(C)C)C[C@H]3CC[C@]12C | ≥ 33.3 | > 33.3 | ≥ 33.3 |  |  |  |  |
| C[C@H](CC[C@H](O)C(C)(C)O)[C@H]1CC[C@@]2(C(=O)O)[C@@H]3CCC4=C(CC[C@@H](O[C@@H]5O[C@H](CO)[C@@H](O)[C@H](O)[C@H]5O)C4(C)C)C[C@H]3CC[C@]12C | ≥ 33.3 | 33.3 | ≥ 33.3 | 100 |  |  | 3 |
| C[C@H](CC[C@H](O)C(C)(C)O)[C@H]1CC[C@@]2(C(=O)O)C3=C(CC[C@]12C)[C@@]1(C)CC[C@@H](O[C@@H]2O[C@H](CO)[C@@H](O)[C@H](O)[C@H]2O)C(C)(C)[C@@H]1CC3 | ≥ 33.3 | > 33.3 | ≥ 33.3 |  |  |  |  |
| CC(=O)OC[C@H]1O[C@@H](O[C@@H]2CC=C3C[C@H]4CC[C@]5(C)[C@@H]([C@H](C)CC[C@H](O)C(C)(C)O)CC[C@@]5(C(=O)O)[C@@H]4CC[C@@H]3C2(C)C)[C@H](O)[C@@H](O)[C@@H]1O | ≥ 33.3 | > 33.3 | ≥ 33.3 |  |  |  |  |
| C[C@H](CC[C@H](O)C(C)(C)O)[C@H]1CC[C@@]2(C(=O)O)[C@@H]3CC[C@@H]4C(=CC[C@@H](O)C4(C)C)C[C@H]3CC[C@]12C | ≥ 33.3 | 25.9 | ≥ 33.3 | > 100 |  |  | > 3.9 |
| CC(=O)OC[C@H]1O[C@@H](O[C@@H]2CCC3=C(CC[C@@H]4[C@H](CC[C@]5(C)[C@@H]([C@H](C)CC[C@H](O[C@@H]6OC[C@H](O)[C@H](O)[C@H]6O)C(C)(C)O)CC[C@@]45C(=O)O)C3)C2(C)C)[C@H](O)[C@@H](O)[C@@H]1O | ≥ 33.3 | > 33.3 | ≥ 33.3 |  |  |  |  |
| C[C@H](CC[C@H](O[C@H]1O[C@@H](CO)[C@H](O)[C@@H](O)[C@@H]1O)C(C)(C)O)[C@H]1CC[C@@]2(C(=O)O)C3=C(CC[C@]12C)[C@@]1(C)CC[C@@H](O[C@@H]2O[C@H](CO)[C@@H](O)[C@H](O)[C@H]2O)C(C)(C)[C@@H]1CC3 | ≥ 33.3 | > 33.3 | ≥ 33.3 |  |  |  |  |
| C[C@H]1[C@H](C)CC[C@@]23CC[C@]4(C)[C@](OC2=O)([C@H](O)C[C@@H]2[C@@]5(C)C[C@@H](O)[C@@H](O)C(CO)(CO)[C@@H]5CC[C@]24C)[C@H]13 | ≥ 33.3 | > 33.3 | ≥ 33.3 |  |  |  |  |
| C[C@H]1[C@H](C)CC[C@@]23CC[C@@]4(C)[C@@]5(C)[C@H](C[C@@H](O)[C@]4(OC2=O)[C@H]13)[C@@]1(C)C[C@@H](O)[C@@H](O)[C@](C)(CO)[C@@H]1C[C@@H]5O | ≥ 33.3 | > 33.3 | ≥ 33.3 |  |  |  |  |
| C[C@H](CC[C@H](O[C@@H]1O[C@H](CO)[C@@H](O)[C@H](O)[C@H]1O)C(C)(C)O)[C@H]1CC[C@@]2(C(=O)O)C3=C(CC[C@]12C)[C@@]1(C)CC[C@@H](O)C(C)(C)[C@@H]1CC3 | 23.1 | > 33.3 | ≥ 33.3 |  | 2.5 | 57.7 |  |
| C[C@H](CC[C@H](O[C@@H]1OC[C@H](O)[C@H](O)[C@H]1O)C(C)(C)O)[C@H]1CC[C@@]2(C(=O)O)[C@@H]3CC[C@H]4C(=CC[C@@H](O[C@@H]5O[C@H](CO)[C@@H](O)[C@H](O)[C@H]5O)C4(C)C)C[C@H]3CC[C@]12C | ≥ 33.3 | > 33.3 | ≥ 33.3 |  |  |  |  |
| Nc1nc2c(ncn2COCCO)c(=O)[nH]1 [ACYCLOVIR] | 0.41 |  |  |  | > 244 | > 100 |  |
| CCOC(=O)C1=C[C@@H](OC(CC)CC)[C@H](NC(C)=O)[C@@H](N)C1 [OSELTAMIVIR] |  | 1.7 |  |  |  |  | 741 |
